Source: ChEMBL document CHEMBL5532718, “Identification and Evaluation of Reversible Covalent Binders to Cys55 of Bfl-1 from a DNA-Encoded Chemical Library Screen” (ACS Med Chem Lett, 2024)

Legend:
[1] = Lipophilicity, logD of compound in octanol/water at pH 7.4 by shake-flask method; assay type: physicochemical
[2] = biological target: T1, Bcl-2-related protein A1 (Homo sapiens, UniProt Q16548); assay: Inhibition of N-terminal His6-tagged recombinant human Bfl-1 (1 to 151 residues) expressed in Escherichia coli BL21-Gold (DE3) using HyLite Fluor 647-labeled BIM peptide as substrate incubated for 120 mins by TR-FRET assay
T1 sequence (Q16548 whole entry): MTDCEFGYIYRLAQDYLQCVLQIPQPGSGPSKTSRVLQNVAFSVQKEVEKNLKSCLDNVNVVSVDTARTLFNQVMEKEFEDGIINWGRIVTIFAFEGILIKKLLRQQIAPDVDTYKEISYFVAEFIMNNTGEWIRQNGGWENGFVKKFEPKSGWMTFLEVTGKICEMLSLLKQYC
Summary of the method: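 Bfl-1 binding read as displacement of a labeled BIM peptide probe in a TR-FRET assay, reported as IC50 in μM.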

[3] = biological target: Bcl-2-like protein 1 (Homo sapiens, UniProt Q07817); assay: Inhibition of Bcl-xl (unknown origin) incubated for 120 mins by TR-FRET assay
Bcl-2-like protein 1, sequence (Q07817 whole entry): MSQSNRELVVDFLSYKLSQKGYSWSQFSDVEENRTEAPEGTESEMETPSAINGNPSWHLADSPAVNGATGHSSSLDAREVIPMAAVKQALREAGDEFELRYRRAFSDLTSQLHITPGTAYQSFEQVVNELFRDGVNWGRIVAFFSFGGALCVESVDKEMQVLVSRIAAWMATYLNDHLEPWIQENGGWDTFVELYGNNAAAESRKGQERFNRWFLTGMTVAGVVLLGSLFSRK

[4] = biological target: Apoptosis regulator Bcl-2 (Homo sapiens, UniProt P10415); assay: Inhibition of Bcl-2 (unknown origin) incubated for 120 mins by TR-FRET assay
Apoptosis regulator Bcl-2, sequence (P10415 whole entry): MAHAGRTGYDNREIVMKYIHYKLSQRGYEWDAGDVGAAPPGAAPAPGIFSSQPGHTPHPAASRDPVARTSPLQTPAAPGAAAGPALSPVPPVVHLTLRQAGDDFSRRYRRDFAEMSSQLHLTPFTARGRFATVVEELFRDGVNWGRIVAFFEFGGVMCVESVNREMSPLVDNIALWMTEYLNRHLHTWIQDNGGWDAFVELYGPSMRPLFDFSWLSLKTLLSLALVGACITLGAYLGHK

[5] = biological target: Induced myeloid leukemia cell differentiation protein Mcl-1 (Homo sapiens, UniProt Q07820); assay: Inhibition of Mcl-1 (unknown origin) incubated for 120 mins by TR-FRET assay
Induced myeloid leukemia cell differentiation protein Mcl-1, sequence (Q07820 whole entry, the tested form may be a part): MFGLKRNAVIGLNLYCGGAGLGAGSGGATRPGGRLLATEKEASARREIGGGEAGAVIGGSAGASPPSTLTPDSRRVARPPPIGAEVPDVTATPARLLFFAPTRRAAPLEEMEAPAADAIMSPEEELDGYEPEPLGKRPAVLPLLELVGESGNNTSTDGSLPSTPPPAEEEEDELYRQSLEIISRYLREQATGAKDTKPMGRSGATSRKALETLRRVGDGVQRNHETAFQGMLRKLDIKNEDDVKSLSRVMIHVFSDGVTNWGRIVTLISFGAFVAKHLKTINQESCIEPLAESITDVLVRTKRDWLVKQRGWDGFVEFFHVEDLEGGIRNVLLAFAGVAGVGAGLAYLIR

[6] = biological target: T1, Bcl-2-related protein A1; assay: Binding affinity of N-terminal His6-tagged recombinant human Bfl-1 (1 to 151 residues) expressed in Escherichia coli BL21-Gold (DE3) assessed as inhibition constant by MS analysis

logD [1] | IC50 [2] [µM] | IC50 [3] [µM] | IC50 [4] [µM] | IC50 [5] [µM] | Ki [6] [µM] | Compound
2.1 | > 100 |  |  |  |  | CN(C)C(=O)[C@H](Cc1ccc(C(F)(F)F)cc1)NC(=O)/C(C#N)=C/c1ccc(P(C)(C)=O)cc1
3.2 | > 100 |  |  |  |  | CN(C)C(=O)C(Cc1ccc(C(F)(F)F)cc1)NC(=O)/C(C#N)=C/c1ccccc1S(=O)(=O)N(C)C (racemic)
2.2 | > 100 |  |  |  |  | CN(C)C(=O)[C@H](Cc1ccc(C(F)(F)F)cc1)NC(=O)/C(C#N)=C/c1cccc(P(C)(C)=O)c1
1.7 | > 100 |  |  |  |  | CP(C)(=O)c1ccccc1/C=C(\C#N)C(=O)NCCc1ccccc1
2.3 | 54 |  |  |  |  | CP(C)(=O)c1ccccc1/C=C(\C#N)C(=O)NCCc1ccc(Cl)cc1
2.6 | > 100 |  |  |  |  | CN(C)C(=O)[C@H](Cc1ccc(C(F)(F)F)cc1)NC(=O)/C(C#N)=C/c1ccccc1S(C)(=O)=O
1.9 | 27 |  |  |  |  | CP(C)(=O)c1ccccc1/C=C(\C#N)C(=O)NCCc1ccc(Cl)c(Cl)c1
3 | 4.3 |  |  |  |  | CP(C)(=O)c1ccccc1/C=C(\C#N)C(=O)NCC1(c2ccc(C(F)(F)F)cc2)CC1
3.9 | > 100 |  |  |  |  | CN(C)C(=O)[C@H](Cc1ccc(C(F)(F)F)cc1)NC(=O)/C(C#N)=C/c1ccccc1
2 | 29 | > 100 | > 100 | > 100 | 5.4 | CN(C)C(=O)[C@H](Cc1ccc(C(F)(F)F)cc1)NC(=O)/C(C#N)=C/c1ccccc1P(C)(C)=O
2.2 | > 100 |  |  |  |  | CN(C)C(=O)c1ccccc1/C=C(\C#N)C(=O)NC(Cc1ccc(C(F)(F)F)cc1)C(=O)N(C)C (racemic)
2.1 | > 100 |  |  |  |  | CN(C)C(=O)[C@@H](Cc1ccc(C(F)(F)F)cc1)NC(=O)/C(C#N)=C/c1ccccc1P(C)(C)=O
2.7 | 23 |  |  |  |  | CP(C)(=O)c1ccccc1/C=C(\C#N)C(=O)NCCc1ccc(C(F)(F)F)cc1
2 | 50 |  |  |  |  | CP(C)(=O)c1ccccc1/C=C(\C#N)C(=O)NCC1(c2ccccc2)CC1
